Values after ≈ are worked out from the molar mass of the structure shown. Active and inactive are the calls of the source. The calls are words filed in the database; no cut-off is given here.
Tests used:
[1] = biological target: T1, Cell division protein FtsZ (Staphylococcus aureus) (UniProt P0A031); experiment: Inhibition of Staphylococcus aureus ATCC 29213 FtsZ assessed as lowest drug level required for ballooning of cells by light microscopy
T1 sequence (whole entry): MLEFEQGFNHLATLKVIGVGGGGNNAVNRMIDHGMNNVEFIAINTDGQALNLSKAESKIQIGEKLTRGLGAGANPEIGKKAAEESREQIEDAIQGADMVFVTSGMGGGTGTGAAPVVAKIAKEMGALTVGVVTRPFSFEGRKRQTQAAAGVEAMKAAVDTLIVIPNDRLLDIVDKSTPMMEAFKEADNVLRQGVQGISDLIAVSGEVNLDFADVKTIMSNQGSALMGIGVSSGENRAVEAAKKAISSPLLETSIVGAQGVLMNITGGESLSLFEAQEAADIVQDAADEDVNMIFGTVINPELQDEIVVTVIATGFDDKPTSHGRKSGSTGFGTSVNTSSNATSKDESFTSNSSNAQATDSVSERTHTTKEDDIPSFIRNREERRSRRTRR
Procedure, shortened: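 Cocci examined by light microscopy for morphology. Value is the lowest concentration at which ballooning appears; WT is recorded when morphology is unchanged.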

[2] = tested on: Staphylococcus aureus; experiment: Antibacterial activity against Staphylococcus aureus ATCC 29213 by broth microdilution assay; format: functional
Procedure, shortened: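 Broth microdilution MIC per CLSI recommendations; reproducibility within one 2-fold dilution of the end point.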

[3] = tested on: Staphylococcus aureus; experiment: Antibacterial activity against Staphylococcus aureus ATCC 29213 by broth microdilution assay in presence of 2% bovine serum albumin; format: functional
Procedure, shortened: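 Broth microdilution MIC per CLSI recommendations, with 2% w/v bovine serum albumin added to the assay medium to track the effect of protein on antibacterial activity.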

[4] = Clearance in mouse hepatocytes at 10 uM assessed per 10^6 cells by LC/MS/MS analysis; format: ADME, cell-based, Liver, Hepatocyte
Procedure, shortened: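 Hepatocyte stability: compound at 10 µM incubated with hepatocytes. Parent loss over a time course measured by LC/MS/MS, and clearance expressed per 10⁶ cells.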

[5] = tested on: Staphylococcus aureus; experiment: Antimicrobial activity against Staphylococcus aureus Smith infected in mouse assessed as suppression of bacteria-induced mortality at 3 to 30 mg/kg, sc administered as single dose 1 hr after bacterial inoculation measured on day 2; format: functional, organism-based
Procedure, shortened: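 Mice inoculated IP with an LD90-100 of S. aureus Smith in 0.5 mL brain heart infusion broth with 5% mucin (4×10⁵ CFU/mouse for the IP study, 5×10⁵ CFU/mouse for the SC study). Vehicle or test agent given SC or IP 1 h post-infection at 3, 10 or 30 mg/kg. Mortality followed 7 days. ED50 by nonlinear regression.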

[6] = biological target: Cytochrome P450 2D6 (Homo sapiens, UniProt P10635); experiment: Inhibition of human recombinant CYP2D6 by fluorescence assay; format: ADME
Procedure, shortened: (§1)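 Human recombinant CYP isozymes tested by metabolism of fluorogenic substrates, read by fluorescence. IC50 in µg/mL.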

[7] = Chemical stability in phosphate buffered saline assessed as compound remaining at 10 uM after 24 hrs by LC/MS/MS analysis; format: physicochemical; conditions: buffer
Procedure, shortened: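 10 µM solution in phosphate buffered saline held 24 h at 37 °C. Parent remaining quantified by LC/MS.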

[8] = tested on: Staphylococcus aureus; experiment: Antimicrobial activity against Staphylococcus aureus Smith infected in ip dosed mouse administered as single dose 1 hr after bacterial inoculation; format: functional
Procedure, shortened: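 Mice inoculated IP with an LD90-100 of S. aureus Smith (4×10^5 CFU/mouse) in 0.5 mL brain heart infusion broth with 5% mucin. Single IP dose of test substance or vehicle 1 h after inoculation, at 3, 10 or 30 mg/kg. Mortality monitored for 7 days. ED50 by nonlinear regression.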

[9] = biological target: Cytochrome P450 2C9 (Homo sapiens, UniProt P11712); experiment: Inhibition of human recombinant CYP2C9 by fluorescence assay; format: ADME; procedure, shortened: as §1
[10] = biological target: Cytochrome P450 2C19 (Homo sapiens, UniProt P33261); experiment: Inhibition of human recombinant CYP2C19 by fluorescence assay; format: ADME; procedure, shortened: as §1
[11] = biological target: Cytochrome P450 3A4 (Homo sapiens, UniProt P08684); experiment: Inhibition of human recombinant CYP3A4 by fluorescence assay; format: ADME; procedure, shortened: as §1
[12] = tested on: Plasma; experiment: Plasma protein binding in mouse at 10 uM by equilibrium dialysis; format: ADME, cell-free
Procedure, shortened: (§2)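 Binding to plasma measured by equilibrium dialysis of a 10 µM compound solution. Reported as fraction unbound or percent bound.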

[13] = Clearance in mouse microsome at 10 uM by LC/MS/MS analysis; format: ADME, Liver; conditions: microsomes
Procedure, shortened: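 Microsomal stability: compound at 10 µM incubated with microsomes. Parent remaining followed over a time course by LC/MS to give clearance per mg protein.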

[14] = tested on: Staphylococcus aureus; experiment: Antimicrobial activity against Staphylococcus aureus Smith infected in sc dosed mouse administered as single dose 1 hr after bacterial inoculation; format: functional
Procedure, shortened: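 Mice inoculated IP with an LD90-100 of S. aureus Smith (5×10^5 CFU/mouse) in 0.5 mL brain heart infusion broth with 5% mucin. Single SC dose of test substance or vehicle 1 h after inoculation, at 3, 10 or 30 mg/kg. Mortality monitored for 7 days. ED50 by nonlinear regression.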

[15] = tested on: Plasma; experiment: Fraction unbound in human plasma at 10 uM by equilibrium dialysis; format: ADME, cell-free; procedure, shortened: as §2
[16] = tested on: Plasma; experiment: Fraction unbound in mouse plasma at 10 uM by equilibrium dialysis; format: ADME, cell-free; procedure, shortened: as §2
[17] = tested on: Plasma; experiment: Metabolic stability in mouse plasma assessed as compound remaining at 10 uM after 24 hrs by LC/MS/MS analysis; format: ADME, cell-free
Procedure, shortened: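 10 µM compound in mouse plasma incubated 24 h at 37 °C. Percent remaining measured by LC/MS.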

[18] = biological target: T2, Cytochrome P450 1A2 (Homo sapiens, UniProt P05177); experiment: Inhibition of human recombinant CYP1A2 by fluorescence assay; format: ADME; procedure, shortened: as §1
T2 sequence (P05177 whole entry): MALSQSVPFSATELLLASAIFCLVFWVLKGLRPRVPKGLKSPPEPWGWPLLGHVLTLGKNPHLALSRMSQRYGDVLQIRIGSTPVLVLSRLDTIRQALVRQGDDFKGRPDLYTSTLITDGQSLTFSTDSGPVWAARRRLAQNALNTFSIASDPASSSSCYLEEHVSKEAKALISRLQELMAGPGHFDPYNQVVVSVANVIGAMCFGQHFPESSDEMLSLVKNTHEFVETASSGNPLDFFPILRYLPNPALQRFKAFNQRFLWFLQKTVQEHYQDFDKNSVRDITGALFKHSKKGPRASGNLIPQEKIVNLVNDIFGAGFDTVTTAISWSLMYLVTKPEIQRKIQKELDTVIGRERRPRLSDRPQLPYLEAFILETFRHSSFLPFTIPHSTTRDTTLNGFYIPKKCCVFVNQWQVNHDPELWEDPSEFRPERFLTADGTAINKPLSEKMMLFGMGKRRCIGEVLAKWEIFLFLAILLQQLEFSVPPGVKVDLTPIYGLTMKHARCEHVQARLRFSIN

[19] = biological target: T1, Cell division protein FtsZ (Staphylococcus aureus); experiment: Inhibition of Staphylococcus aureus ATCC 29213 FtsZ assessed as appearance of enlarged cells at 2048 to 4096 ug/mL by light microscopy

Sequence of Cytochrome P450 2D6 (P10635 whole entry): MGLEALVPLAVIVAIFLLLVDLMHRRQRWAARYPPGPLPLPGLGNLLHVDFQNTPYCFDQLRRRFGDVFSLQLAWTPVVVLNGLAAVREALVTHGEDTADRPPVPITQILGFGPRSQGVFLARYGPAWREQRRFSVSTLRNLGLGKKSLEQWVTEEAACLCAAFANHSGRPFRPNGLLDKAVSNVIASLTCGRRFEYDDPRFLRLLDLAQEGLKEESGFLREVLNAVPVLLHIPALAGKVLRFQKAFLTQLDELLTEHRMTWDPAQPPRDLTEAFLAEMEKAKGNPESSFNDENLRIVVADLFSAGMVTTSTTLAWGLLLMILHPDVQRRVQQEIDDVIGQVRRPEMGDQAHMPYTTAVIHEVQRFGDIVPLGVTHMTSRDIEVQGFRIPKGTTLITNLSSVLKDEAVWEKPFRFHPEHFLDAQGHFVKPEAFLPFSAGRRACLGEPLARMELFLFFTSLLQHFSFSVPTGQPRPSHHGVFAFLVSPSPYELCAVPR
Sequence of Cytochrome P450 2C19 (P33261 whole entry): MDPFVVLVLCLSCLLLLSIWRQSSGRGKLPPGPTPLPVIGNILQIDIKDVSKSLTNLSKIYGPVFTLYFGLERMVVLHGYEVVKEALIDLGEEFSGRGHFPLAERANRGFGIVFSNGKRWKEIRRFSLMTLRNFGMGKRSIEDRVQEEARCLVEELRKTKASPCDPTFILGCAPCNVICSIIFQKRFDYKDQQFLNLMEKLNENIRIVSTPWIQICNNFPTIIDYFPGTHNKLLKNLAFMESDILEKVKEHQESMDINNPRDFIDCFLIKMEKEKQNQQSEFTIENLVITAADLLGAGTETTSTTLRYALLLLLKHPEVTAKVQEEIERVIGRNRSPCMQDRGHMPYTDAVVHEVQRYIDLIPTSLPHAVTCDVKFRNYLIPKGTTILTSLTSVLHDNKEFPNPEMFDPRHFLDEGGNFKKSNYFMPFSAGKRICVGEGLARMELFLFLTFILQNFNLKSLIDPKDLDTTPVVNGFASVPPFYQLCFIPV
Sequence of Cytochrome P450 2C9 (P11712 whole entry): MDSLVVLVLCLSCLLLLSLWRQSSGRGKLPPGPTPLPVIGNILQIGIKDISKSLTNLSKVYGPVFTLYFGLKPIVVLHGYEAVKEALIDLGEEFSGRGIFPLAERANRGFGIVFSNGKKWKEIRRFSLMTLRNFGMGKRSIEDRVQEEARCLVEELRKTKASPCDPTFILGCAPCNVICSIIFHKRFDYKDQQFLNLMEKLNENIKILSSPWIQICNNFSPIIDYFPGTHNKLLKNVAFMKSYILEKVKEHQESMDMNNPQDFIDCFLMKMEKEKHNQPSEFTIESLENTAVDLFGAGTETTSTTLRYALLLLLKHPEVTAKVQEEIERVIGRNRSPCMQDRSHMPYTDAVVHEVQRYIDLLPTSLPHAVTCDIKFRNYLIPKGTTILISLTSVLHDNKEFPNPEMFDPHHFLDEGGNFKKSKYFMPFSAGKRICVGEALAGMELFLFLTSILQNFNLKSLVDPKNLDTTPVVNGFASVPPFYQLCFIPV
Sequence of Cytochrome P450 3A4 (P08684 whole entry): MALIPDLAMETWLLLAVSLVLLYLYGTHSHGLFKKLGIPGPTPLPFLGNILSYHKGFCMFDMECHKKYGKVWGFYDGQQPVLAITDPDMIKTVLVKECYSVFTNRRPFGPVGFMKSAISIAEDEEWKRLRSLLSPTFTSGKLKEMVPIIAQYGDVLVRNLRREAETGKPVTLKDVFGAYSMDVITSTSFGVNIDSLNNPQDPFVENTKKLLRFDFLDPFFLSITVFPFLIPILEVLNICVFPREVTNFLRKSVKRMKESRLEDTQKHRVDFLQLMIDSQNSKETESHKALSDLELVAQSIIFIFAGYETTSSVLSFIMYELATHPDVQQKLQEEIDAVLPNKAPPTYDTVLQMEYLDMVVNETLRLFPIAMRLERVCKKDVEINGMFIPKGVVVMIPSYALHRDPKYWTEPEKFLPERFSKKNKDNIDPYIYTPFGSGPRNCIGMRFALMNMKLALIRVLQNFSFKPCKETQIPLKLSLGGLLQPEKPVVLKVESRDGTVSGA

COC(=O)c1ccc2sc(COc3ccc(F)c(C(N)=O)c3F)nc2c1
Activity [1]: 2 µg/mL
MIC [2]: 1 µg/mL (≈ 2.64 µM)

COc1cc2nc(COc3ccc(F)c(C(N)=O)c3F)sc2nc1Cl
MIC [3]: > 64 µg/mL
MIC [2]: 16 µg/mL (≈ 41.5 µM)

NC(=O)c1c(F)ccc(OCc2nc3cccc(Cl)c3s2)c1F
Activity [1]: 8 µg/mL
MIC [2]: 4 µg/mL (≈ 11.3 µM)

NC(=O)c1c(F)ccc(OCc2nc3cc(Cl)ncc3s2)c1F
MIC [3]: 32 µg/mL
MIC [2]: 8 µg/mL (≈ 22.5 µM)

NC(=O)c1c(F)ccc(OCc2nc3cc(C(F)(F)F)ccc3s2)c1F
Activity [1]: 0.5 µg/mL
MIC [2]: 0.25 µg/mL (≈ 0.644 µM)

NC(=O)c1c(F)ccc(OCc2nc3c(Cl)cccc3s2)c1F
Activity [1]: 8 µg/mL
MIC [2]: 16 µg/mL (≈ 45.1 µM)

Cc1ccc2nc(COc3ccc(F)c(C(N)=O)c3F)sc2c1
MIC [2]: 8 µg/mL (≈ 23.9 µM)

NC(=O)c1c(F)ccc(OCc2nc3c(-c4ccccc4)cccc3s2)c1F
MIC [2]: > 256 µg/mL

NC(=O)c1c(F)ccc(OCc2nc3cc(Cl)ccc3s2)c1F
CL [4]: 31.2 uL/min/10^6cells
Activity [5]: inactive
IC50 [6]: > 33.8 µM
Activity [1]: 0.25 µg/mL
Stability [7]: 99%
ED50 [8]: 41 mg/kg
IC50 [9]: > 33.8 µM
IC50 [10]: > 33.8 µM
IC50 [11]: > 33.8 µM
PPB [12]: 96.4%
CL [13]: 14 µL/min/mg
ED50 [14]: > 30 mg/kg
Fu [15]: 1%
Fu [16]: 3%
Stability [17]: 99%
IC50 [18]: > 33.8 µM

NC(=O)c1c(F)ccc(OCc2nc3ccccc3o2)c1F
MIC [1]: 256 µg/mL (≈ 841 µM)
MIC [2]: 128 µg/mL (≈ 421 µM)

NC(=O)c1c(F)ccc(OCc2nc3cc(O)ccc3s2)c1F
Activity [1]: 64 µg/mL
MIC [2]: 32 µg/mL (≈ 95.1 µM)

NC(=O)c1c(F)ccc(OCc2nc3cc(-c4ccccc4)ccc3s2)c1F
Activity [1]: 0.5 µg/mL
MIC [2]: 0.25 µg/mL (≈ 0.631 µM)
PPB [12]: 99.2%

Cc1cccc2sc(COc3ccc(F)c(C(N)=O)c3F)nc12
Activity [1]: 2050 µg/mL
MIC [2]: 16 µg/mL (≈ 47.9 µM)

NC(=O)c1c(F)ccc(OCc2ccc3ccccc3n2)c1F
MIC [3]: 32 µg/mL
MIC [1]: 16 µg/mL (≈ 50.9 µM)

Cc1ccc2sc(COc3ccc(F)c(C(N)=O)c3F)nc2c1
Activity [1]: 8 µg/mL
MIC [2]: 4 µg/mL (≈ 12 µM)

NC(=O)c1c(F)ccc(OCc2nc3cccc(-c4ccccc4)c3s2)c1F
MIC [2]: > 256 µg/mL

CCOc1ccc2sc(COc3ccc(F)c(C(N)=O)c3F)nc2c1
Activity [1]: 0.125 µg/mL
PPB [12]: 96.4%

Cc1csc(COc2ccc(F)c(C(N)=O)c2F)n1
MIC [1]: 16 µg/mL (≈ 56.3 µM)

CCCc1ccc2sc(COc3ccc(F)c(C(N)=O)c3F)nc2c1
Activity [1]: 0.125 µg/mL

COc1ccc2sc(COc3ccc(F)c(C(N)=O)c3F)nc2c1
Activity [1]: 2 µg/mL

NC(=O)c1c(F)ccc(OCc2nc3ccccc3s2)c1F
MIC [3]: 8 µg/mL
MIC [1]: 4 µg/mL (≈ 12.5 µM)
MIC [2]: 2 µg/mL (≈ 6.24 µM)

NC(=O)c1c(F)ccc(OCc2nc3cc(-c4ccccc4)cnc3s2)c1F
MIC [3]: 4 µg/mL
MIC [2]: 0.5 µg/mL (≈ 1.26 µM)
PPB [12]: 98.5%

NC(=O)c1c(F)ccc(Oc2nc3ccccc3s2)c1F
MIC [3]: > 256 µg/mL
MIC [2]: > 256 µg/mL

NC(=O)c1c(F)ccc(OCc2nc3cc(-c4ncno4)ccc3s2)c1F
Activity [1]: 0.5 µg/mL
MIC [2]: 0.5 µg/mL (≈ 1.29 µM)

CCOc1cnc2sc(COc3ccc(F)c(C(N)=O)c3F)nc2c1
MIC [3]: 0.25 µg/mL
MIC [2]: 0.125 µg/mL (≈ 0.342 µM)
PPB [12]: 89.9%

NC(=O)c1ccc2sc(COc3ccc(F)c(C(N)=O)c3F)nc2c1
MIC [2]: > 64 µg/mL

CN(C)c1ccc2sc(COc3ccc(F)c(C(N)=O)c3F)nc2c1
MIC [2]: > 64 µg/mL

COc1cccc(C(N)=O)c1
MIC [3]: 4100 µg/mL
inhibition [19]: Active
MIC [2]: 2050 µg/mL (≈ 13500 µM)

CCCCCCOc1ccc(F)c(C(N)=O)c1F
MIC [3]: 32 µg/mL
MIC [1]: 8 µg/mL (≈ 31.1 µM)

NC(=O)c1c(F)ccc(OCc2nc3cc(C(=O)O)ccc3s2)c1F
MIC [2]: > 64 µg/mL

NC(=O)c1c(F)ccc(OCCn2cccn2)c1F
MIC [3]: 256 µg/mL
MIC [2]: 256 µg/mL (≈ 958 µM)

Cc1cnc(COc2ccc(F)c(C(N)=O)c2F)s1
MIC [3]: 256 µg/mL
MIC [2]: 256 µg/mL (≈ 900 µM)

COc1cccc2sc(COc3ccc(F)c(C(N)=O)c3F)nc12
Activity [1]: 64 µg/mL
MIC [2]: 16 µg/mL (≈ 45.7 µM)

COc1ccc2nc(COc3ccc(F)c(C(N)=O)c3F)sc2c1
MIC [2]: > 256 µg/mL

Cc1cccc(COc2ccc(F)c(C(N)=O)c2F)n1
MIC [3]: 64 µg/mL
MIC [1]: 32 µg/mL (≈ 115 µM)

NC(=O)c1c(F)ccc(OCc2nc3ccc(-c4ccccc4)cc3s2)c1F
MIC [2]: > 256 µg/mL

Cc1csc(COc2ccc(F)c(C(N)=O)c2F)c1
MIC [3]: 128 µg/mL
MIC [1]: 32 µg/mL (≈ 113 µM)

NC(=O)c1c(F)ccc(OCc2nc3cc(N)ccc3s2)c1F
MIC [2]: > 64 µg/mL

NC(=O)c1c(F)ccc(OCc2nc3ccc(Cl)cc3s2)c1F
Activity [1]: 8 µg/mL
MIC [2]: 4 µg/mL (≈ 11.3 µM)

NC(=O)c1c(F)ccc(OCc2nc3cc(Br)ccc3s2)c1F
Activity [1]: 0.25 µg/mL
MIC [2]: 0.125 µg/mL (≈ 0.313 µM)

NC(=O)c1c(F)ccc(OCc2nc3cc(-c4ncc[nH]4)ccc3s2)c1F
MIC [2]: > 64 µg/mL
